Results as given in ChEMBL document CHEMBL4400512, “Searching for new agents active against Candida albicans biofilm: A series of indole derivatives, design, synthesis and biological evaluation” (Eur J Med Chem, 2019).
In brackets after ≈: the same amount, converted by molar mass.

Legend:
Candida albicans [1] = experiment: Antifungal activity against planktonic form of Candida albicans ATCC 10231 by broth microdilution method; assay type: organism-based; conditions: in vitro
Procedure, shortened: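 CLSI M27-A3 broth microdilution. Cells grown on Sabouraud dextrose agar at 35°C for 24 h; final inoculum 1×10^3–5×10^3 cells/mL. Compounds from DMSO stocks, final DMSO below 1%, final range 256–0.25 µg/mL. Controls were DMSO 1% and fluconazole reference. MIC50 is the lowest concentration giving ≥50% growth inhibition. Three independent experiments in duplicate; median reported.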

Candida albicans [2] = experiment: Antibiofilm activity against Candida albicans ATCC 10231 assessed as inhibition of mature biofilm formation by XTT reduction assay; assay type: functional
Procedure, shortened: (§1)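 Biofilm assay after Pierce et al., with compound applied either during biofilm formation or to 24 h pre-formed (mature) biofilm. Read-out is metabolic activity of cells in the biofilm by XTT reduction. BMIC50 is the lowest concentration giving a 50% drop relative to untreated growth control. Tested in triplicate, at least two experiments on separate dates; median reported.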

Candida albicans [3] = experiment: Antibiofilm activity against Candida albicans ATCC 10231 assessed as inhibition of biofilm formation by XTT reduction assay; assay type: functional; procedure, shortened: as §1
[4] = Toxicity in Galleria mellonella larvae assessed as larval survival at 500 ug/ml after 48 hrs relative to control
Procedure, shortened: (§2)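 Ten healthy larvae per group, stored at 15°C in the dark. Each got a 20 µL injection into the haemocoel via the last left proleg, with compound freshly made in sterile water containing <1% v/v DMSO. Larvae were incubated at 30°C and survival scored every 24 h; death was no movement on stimulation plus cuticle discolouration. Controls were untreated, pierced-only and vehicle. Mean % survival of two independent experiments.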

[5] = Toxicity in Galleria mellonella larvae assessed as larval survival at 10 ug/ml after 48 hrs relative to control; procedure, shortened: as §2
Candida albicans [6] = experiment: Antifungal activity against planktonic form of Candida albicans PMC 1082 by broth microdilution method; assay type: organism-based; conditions: in vitro
Procedure, shortened: (§3)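 Broth microdilution per CLSI M27-A3 and M27-S4. Strains were grown on Sabouraud dextrose agar at 35°C for 24 h. Final inoculum 1×10^3–5×10^3 cells/mL. Compounds were dissolved in DMSO (final <1%); 1% DMSO served as control. Final range 256–0.25 µg/mL. MIC50 is the lowest concentration giving ≥50% growth inhibition. Three independent experiments in duplicate, median; fluconazole as reference.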

[7] = Toxicity in Galleria mellonella larvae assessed as larval survival at 100 ug/ml after 72 hrs relative to control; procedure, shortened: as §2
[8] = Toxicity in Galleria mellonella larvae assessed as larval survival at 10 ug/ml after 24 hrs relative to control; procedure, shortened: as §2
[9] = Toxicity in Galleria mellonella larvae assessed as larval survival at 50 ug/ml after 48 hrs relative to control; procedure, shortened: as §2
[10] = Toxicity in Galleria mellonella larvae assessed as larval survival at 100 ug/ml after 48 hrs relative to control; procedure, shortened: as §2
Candida albicans [11] = experiment: Antibiofilm activity against Candida albicans PMC 1082 assessed as inhibition of mature biofilm formation by XTT reduction assay; assay type: functional
Procedure, shortened: (§4)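 Biofilm method of Pierce et al. Biofilms were treated either during formation or once mature (24 h preformed). Metabolic activity of the cells within the biofilm was read by XTT reduction. BMIC50 is the lowest concentration giving a 50% drop in metabolic activity versus the untreated growth control. At least two experiments on separate dates, triplicate, reported as median.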

Candida albicans [12] = experiment: Antibiofilm activity against Candida albicans PMC 1042 assessed as inhibition of biofilm formation by XTT reduction assay; assay type: functional; procedure, shortened: as §4
Candida albicans [13] = experiment: Antibiofilm activity against Candida albicans PMC 1082 assessed as inhibition of biofilm formation by XTT reduction assay; assay type: functional; procedure, shortened: as §4
[14] = Toxicity in Galleria mellonella larvae assessed as larval survival at 5 ug/ml after 24 hrs relative to control; procedure, shortened: as §2
[15] = Toxicity in Galleria mellonella larvae assessed as larval survival at 5 ug/ml after 48 hrs relative to control; procedure, shortened: as §2
[16] = Toxicity in Galleria mellonella larvae assessed as larval survival at 10 ug/ml after 72 hrs relative to control; procedure, shortened: as §2
Candida albicans [17] = experiment: Antifungal activity against planktonic form of Candida albicans PMC 1042 by broth microdilution method; assay type: organism-based; conditions: in vitro; procedure, shortened: as §3
Candida albicans [18] = experiment: Antibiofilm activity against Candida albicans PMC 1042 assessed as inhibition of mature biofilm formation by XTT reduction assay; assay type: functional; procedure, shortened: as §4
[19] = Toxicity in Galleria mellonella larvae assessed as larval survival at 50 ug/ml after 24 hrs relative to control; procedure, shortened: as §2
Candida albicans [20] = experiment: Antifungal activity against planktonic form of Candida albicans ATCC 10261 by broth microdilution method; assay type: organism-based; conditions: in vitro; procedure, shortened: as §3
[21] = Toxicity in Galleria mellonella larvae assessed as larval survival at 500 ug/ml after 24 hrs relative to control; procedure, shortened: as §2
[22] = Toxicity in Galleria mellonella larvae assessed as larval survival at 50 ug/ml after 72 hrs relative to control; procedure, shortened: as §2
Candida albicans [23] = experiment: Antibiofilm activity against Candida albicans ATCC 10261 assessed as inhibition of mature biofilm formation by XTT reduction assay; assay type: functional; procedure, shortened: as §4
Candida albicans [24] = experiment: Antibiofilm activity against Candida albicans ATCC 10261 assessed as inhibition of biofilm formation by XTT reduction assay; assay type: functional; procedure, shortened: as §4
[25] = Toxicity in Galleria mellonella larvae assessed as larval survival at 500 ug/ml after 72 hrs relative to control; procedure, shortened: as §2
[26] = Toxicity in Galleria mellonella larvae assessed as larval survival at 100 ug/ml after 24 hrs relative to control; procedure, shortened: as §2
[27] = Toxicity in Galleria mellonella larvae assessed as larval survival at 5 ug/ml after 72 hrs relative to control; procedure, shortened: as §2

Row | Compound | MIC50 (Candida albicans [1]) | MBIC50 (Candida albicans [2]) | MBIC50 (Candida albicans [3]) | survival at 48 h [4] | survival at 48 h [5] | survival at 72 h [7] | survival at 24 h [8] | survival at 48 h [9] | survival at 48 h [10] | survival at 24 h [14] | survival at 48 h [15] | survival at 72 h [16] | survival at 24 h [19] | survival at 24 h [21] | survival at 72 h [22] | survival at 72 h [25] | survival at 24 h [26] | survival at 72 h [27] | further results
1 | O=C(NCCc1c[nH]c2ccccc12)c1ccc([N+](=O)[O-])o1 | > 128 µg/mL | 16 µg/mL | 128 µg/mL |  |  |  |  |  |  |  |  |  |  |  |  |  |  |  | 
2 | c1ccc(Oc2ccc(CNCCc3c[nH]c4ccccc34)cc2)cc1 | 4 µg/mL (≈ 11.7 µM) | 2 µg/mL | 2 µg/mL | 70% | 100% | 100% | 100% | 100% | 100% | 100% | 100% | 100% | 100% | 90% | 100% | 70% | 100% | 100% | MIC50 (Candida albicans [6]): 16 µg/mL (≈ 46.7 µM); MBIC50 (Candida albicans [11]): 2 µg/mL; MBIC50 (Candida albicans [12]): 8 µg/mL; MBIC50 (Candida albicans [13]): 8 µg/mL; MIC50 (Candida albicans [17]): 64 µg/mL (≈ 187 µM); MBIC50 (Candida albicans [18]): 2 µg/mL; MIC50 (Candida albicans [20]): 16 µg/mL (≈ 46.7 µM); MBIC50 (Candida albicans [23]): 8 µg/mL; MBIC50 (Candida albicans [24]): 8 µg/mL
3 | c1ccc2c(CCNCc3ccc(CNCCc4c[nH]c5ccccc45)cc3)c[nH]c2c1 | > 128 µg/mL | 8 µg/mL | 16 µg/mL | 100% | 100% | 100% | 100% | 90% | 100% | 100% | 100% | 100% | 100% | 100% | 90% | 100% | 100% | 100% | MIC50 (Candida albicans [6]): > 256 µg/mL; MBIC50 (Candida albicans [11]): 4 µg/mL; MBIC50 (Candida albicans [12]): 8 µg/mL; MBIC50 (Candida albicans [13]): 8 µg/mL; MIC50 (Candida albicans [17]): > 256 µg/mL; MBIC50 (Candida albicans [18]): 2 µg/mL; MIC50 (Candida albicans [20]): 256 µg/mL (≈ 606 µM); MBIC50 (Candida albicans [23]): 4 µg/mL; MBIC50 (Candida albicans [24]): 4 µg/mL
4 | O=[N+]([O-])c1ccccc1CNCCc1c[nH]c2ccccc12 | > 128 µg/mL | 8 µg/mL | 64 µg/mL | 100% | 100% | 90% | 100% | 90% | 90% | 100% | 100% | 100% | 90% | 100% | 90% | 100% | 90% | 100% | 
5 | O=C(NCCc1c[nH]c2ccccc12)c1ccccn1 | > 128 µg/mL | 32 µg/mL | 32 µg/mL |  |  |  |  |  |  |  |  |  |  |  |  |  |  |  | 
6 | Brc1ccccc1CNCCc1c[nH]c2ccccc12 | 128 µg/mL (≈ 389 µM) | 16 µg/mL | 16 µg/mL |  |  |  |  |  |  |  |  |  |  |  |  |  |  |  | 
7 | O=C(NCCc1c[nH]c2ccccc12)c1cccnc1 [NICOTREDOLE] | > 128 µg/mL | 64 µg/mL | >128 µg/mL |  |  |  |  |  |  |  |  |  |  |  |  |  |  |  | 
8 | Clc1ccc(CNCCc2c[nH]c3ccccc23)cc1 | 32 µg/mL (≈ 112 µM) | 32 µg/mL | 16 µg/mL |  |  |  |  |  |  |  |  |  |  |  |  |  |  |  | 
9 | C(=C\c1ccccc1)/CNCCc1c[nH]c2ccccc12 | 64 µg/mL (≈ 232 µM) | 64 µg/mL | 8 µg/mL |  |  |  |  |  |  |  |  |  |  |  |  |  |  |  | 
10 | CN(C)c1ccc(CNCCc2c[nH]c3ccccc23)cc1 | > 128 µg/mL | 16 µg/mL | 32 µg/mL |  |  |  |  |  |  |  |  |  |  |  |  |  |  |  | 
